Measured values collected from several papers.
Each line is one published result; the experiments were not run side by side.
Target: Serine/threonine-protein kinase D2 (PRKD2, Homo sapiens, UniProt Q9BZL6)
One construct used (Q9BZL6 1-878): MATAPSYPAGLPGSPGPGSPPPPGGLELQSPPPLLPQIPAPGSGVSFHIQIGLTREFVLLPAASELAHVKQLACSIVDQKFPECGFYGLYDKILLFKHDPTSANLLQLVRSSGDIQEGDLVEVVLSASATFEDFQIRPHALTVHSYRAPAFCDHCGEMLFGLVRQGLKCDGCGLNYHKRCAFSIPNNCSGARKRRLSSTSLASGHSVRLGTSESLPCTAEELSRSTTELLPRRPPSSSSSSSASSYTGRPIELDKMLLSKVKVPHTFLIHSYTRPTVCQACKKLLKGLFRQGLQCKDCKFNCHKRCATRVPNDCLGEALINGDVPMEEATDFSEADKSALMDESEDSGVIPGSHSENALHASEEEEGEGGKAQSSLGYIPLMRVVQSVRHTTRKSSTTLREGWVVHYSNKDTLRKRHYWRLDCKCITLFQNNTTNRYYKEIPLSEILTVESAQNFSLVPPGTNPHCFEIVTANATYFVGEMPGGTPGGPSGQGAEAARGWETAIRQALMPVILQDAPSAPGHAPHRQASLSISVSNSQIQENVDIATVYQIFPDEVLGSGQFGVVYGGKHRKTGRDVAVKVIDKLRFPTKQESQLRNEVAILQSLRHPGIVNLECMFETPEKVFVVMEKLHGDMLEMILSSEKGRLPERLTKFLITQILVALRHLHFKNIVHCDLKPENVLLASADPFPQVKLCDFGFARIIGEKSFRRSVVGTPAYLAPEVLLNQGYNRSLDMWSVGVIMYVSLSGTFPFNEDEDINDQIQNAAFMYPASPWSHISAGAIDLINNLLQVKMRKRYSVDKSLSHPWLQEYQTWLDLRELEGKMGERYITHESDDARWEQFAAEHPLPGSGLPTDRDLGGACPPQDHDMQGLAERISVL

O=c1[nH]c2ccccc2n1C1CCN(Cc2ccc(-c3[nH]c4cc5ncnc5cc4nc3-c3ccccc3)cc2)CC1 — remaining signal (cell-free assay; 0.5 µM): 109%
Nc1ncc(-c2nc(N3CCOCC3)nc(N3CCOCC3)n2)c(C(F)F)n1 — remaining binding (binding, competition with immobilised ligand; 10 µM): 99%
Cc1nn(C)cc1-c1nc2c(N3CCN(Cc4ccc(Cl)cc4)CC3)c(Cl)cnc2[nH]1 — remaining binding (binding, competition with immobilised ligand; 1 µM): 100%
Cn1cc(-c2cccc(N3CCc4c(sc5c4CC(C)(C)C5)C3=O)c2CO)cc(Nc2ccncn2)c1=O — inhibition (enzyme activity, inhibitor; 1 µM): 0%
Cn1cncc1[C@](O)(COc1ccc(C#N)cc1-c1ccc(OC(F)(F)F)cc1)c1ccc(C#N)cc1 — remaining binding (cell-free assay, competition with immobilised ligand; 1 µM): 84%
Cn1cc(-c2cc(F)cc(N3CCn4c(cc5c4CCCC5)C3=O)c2CO)cc(Nc2ccc(N3CCN(C4COC4)CC3)cn2)c1=O — inhibition (enzyme activity, inhibitor; 0.1 µM): 11%
COc1ncccc1-c1cnn2ccc(N3CCN(C(=O)OC(C)C)CC3)nc12 — remaining binding (binding, competition with immobilised ligand; 1 µM): 100%
COc1cc(Nc2ncc(F)c(Nc3ccc4c(n3)NC(=O)C(C)(C)O4)n2)cc(OC)c1OC — inhibition (binding; 10 µM): 0%
CC(C)(C)c1cc(C=C(C#N)C#N)cc(Br)c1O — remaining activity (enzyme activity, inhibitor; 0.5 µM): 108%
